Series [1] can be described thus: Inhibition of the ATP-mediated HIV1 reverse transcriptase D67N/K70R/T215F/K219Q mutant catalyzed 3'-azido, 3'-deoxythymidine excision from AZT-terminated DNA primers. The arrangement: species or system Human immunodeficiency virus 1. In short, it runs like this: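 TAM-RT incubated with 5′-³²P-labeled 57/19 heteropolymeric DNA T/P whose 20 nt primer was chain-terminated with AZTMP (RT:T/P 4:1), in 50 mM Tris-HCl pH 8.0, 50 mM KCl, with or without varying bisphosphonate. Started with 10 mM MgCl₂ + 3.0 mM ATP, inorganic pyrophosphatase included. Timed aliquots quenched in formamide/EDTA dye. 20 nt and 19 nt excision product resolved on denaturing gel, quantified by phosphorimaging; IC₅₀.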

Series [2] can be described thus: Toxicity against human MCF7 cells assessed as growth inhibition by broth microdilution method. It counts as cell-based. The gist of the method: (§1)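 Cells grown in RPMI-1640 with 2mM L-glutamine and 10% FBS at 37°C, 5% CO₂. Seeded at 5,000 cells/well and exposed to compounds in half-log serial dilution, 316μM–10nM (100μM–10nM when the DMSO stock was used), for 4 days. Read-out by MTT, absorbance at 600nm. IC₅₀ fitted to a rectangular hyperbola with Imax fixed at 100%.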
In general terms: In broth dilution the organism is exposed to a series of concentrations in liquid medium.

Series [3] is described as follows: Toxicity against human SF268 cells assessed as growth inhibition by broth microdilution method. It counts as cell-based, SF-268. The gist of the method:
as §1

Series [4] is described as follows: Toxicity against human NCI-H460 cells assessed as growth inhibition by broth microdilution method. Type of series: cell-based. The gist of the method: as §1
For series [5], the system named is Human immunodeficiency virus 1. The series is described as follows: Inhibition of the ATP-mediated HIV1 reverse transcriptase D67N/K70R/T215F/K219Q mutant catalyzed DNA synthesis.

Calls of active or inactive are those of the source. The calls are words filed in the database; no cut-off is given here.

The results in this text go back to ChEMBL document CHEMBL1141713, “Bisphosphonate inhibitors of ATP-mediated HIV-1 reverse transcriptase catalyzed excision of chain-terminating 3'-azido, 3'-deoxythymidine: a QSAR investigation” (Bioorg Med Chem, 2008).

For orientation: IC50 means the concentration that inhibits the measured activity by half. What is called pIC50 is the negative decadic logarithm of the IC50, by convention in mol/L. The low end stands for a high IC50, the high end for a low IC50.

`O=P(O)(O)C(CNc1ccc(-c2ccccc2)cc1)P(=O)(O)O`: the IC50 in series [1] came out at 4.6 µM; in series [2] it was 84 µM; in series [3], 95 µM; in series [4] it was 95 µM. In series [1], this compound came in with a pIC50 of 5.3. Moreover, in series [5], the outcome was inactive.

`O=P(O)(O)C(O)(Cc1ccc(-c2ccc(F)cc2)cc1)P(=O)(O)O`: the IC50 was 2.9 µM in series [1], over 300 µM in series [2], over 300 µM in series [3] and over 300 µM in series [4]. The pIC50 in series [1] is recorded as 5.5. For the same compound, in series [5], the outcome was inactive.

In series [1], `CN(CCCc1ccccc1)CCC(O)(P(=O)(O)O)P(=O)(O)O` gave an IC50 of 302 µM and a pIC50 of 3.5.

Turning to `O=P(O)(O)C(Nc1cccc(-c2cc(F)cc(F)c2)c1)P(=O)(O)O`, the IC50 in series [1] is 2.2 µM; in series [2], over 100 µM; in series [3], over 100 µM; in series [4], over 100 µM. This compound also had a pIC50 in series [1] of 5.7. The outcome in series [5] was inactive.

On to `COc1ccc(-c2cccc(CC(O)(P(=O)(O)O)P(=O)(O)O)c2)cc1`, for which the IC50 in series [1] was 2.4 µM; in series [2], 128 µM; in series [3] it was 139 µM; in series [4], 118 µM. The pIC50 in series [1] amounted to 5.6. The result in series [5] was inactive.

Regarding `O=P(O)(O)C(O)(Cc1cccc(-c2cc(F)ccc2F)c1)P(=O)(O)O`, the IC50 in series [1] amounted to 1.5 µM; in series [2], 165 µM; in series [3], 122 µM; in series [4], 141 µM. The same compound registered a pIC50 in series [1] of 5.8. The result in series [5] was inactive.

On to `O=P(O)(O)C(Nc1cccc(-c2ccc(F)c(F)c2)c1)P(=O)(O)O`, for which the IC50 was 2.1 µM in series [1], over 300 µM in series [2], over 300 µM in series [3] and over 300 µM in series [4]. In series [1], this compound displayed a pIC50 of 5.7. Further, the result in series [5] was inactive.

In series [1], `COc1ccc(-c2ccc(CC(O)(P(=O)(O)O)P(=O)(O)O)cc2)cc1` showed an IC50 of 5.2 µM and a pIC50 of 5.3. The outcome in series [5] was inactive.

For `O=P(O)(O)C(Nc1cccc(-c2ccc(F)cc2F)c1)P(=O)(O)O`, the IC50 in series [1] was 3.9 µM; in series [2], over 300 µM; in series [3], over 300 µM; in series [4], over 300 µM. Besides, in series [1], the pIC50 was determined as 5.4. The outcome in series [5] was inactive.

For the compound `O=P(O)(O)C(O)(Cc1ccc(-c2ccc(Cl)cc2)cc1)P(=O)(O)O`, the IC50 was 3.9 µM in series [1], over 100 µM in series [2], over 100 µM in series [3] and over 100 µM in series [4]. In series [1], this compound gave a pIC50 of 5.4. In addition, in series [5], the outcome was inactive.

Take `O=P(O)(O)C(Nc1cccc(-c2ccccc2)c1)P(=O)(O)O`: the IC50 in series [1] was 3.2 µM; in series [2], 289 µM; in series [3] it was 269 µM; in series [4], 253 µM. In series [1], the pIC50 was found to be 5.5. In addition, the outcome in series [5] was inactive.

In the case of `O=P(O)(O)C(Nc1ccc(-c2ccccc2)cc1)P(=O)(O)O`, in series [1], the IC50 is 302 µM and the pIC50 turned out to be 3.5.

For the compound `CCCCCCCc1ccc(NC(P(=O)(O)O)P(=O)(O)O)cc1`, in series [1], the IC50 came to 302 µM and the pIC50 stood at 3.5.

For the compound `COCc1cccc(NC(P(=O)(O)O)P(=O)(O)O)c1`, the IC50 was 9.5 µM in series [1], over 300 µM in series [2], over 300 µM in series [3] and over 300 µM in series [4]. Also, the pIC50 in series [1] stood at 5. Besides, in series [5], the outcome was inactive.

In series [1], `CCCCCCCCCCCC(O)(P(=O)(O)O)P(=O)(O)O` displayed an IC50 of 302 µM and a pIC50 of 3.5.

Regarding `O=P(O)(O)C(O)(Cc1ccc(Cl)c(Cl)c1)P(=O)(O)O`, the IC50 in series [1] was determined as 0.5 µM; in series [2], 213 µM; in series [3], 208 µM; in series [4] it was 241 µM. The same compound had a pIC50 in series [1] of 6.3. Also, in series [5], the result was inactive.

`O=P(O)(O)C(Nc1cccc(CO)c1)P(=O)(O)O`: the concentration for half-maximal inhibition (IC50) was 7.9 µM in series [1], over 300 µM in series [2], over 300 µM in series [3] and over 300 µM in series [4]. The pIC50 in series [1] stood at 5.1. The outcome in series [5] was inactive.

Take `COc1cccc(CC(O)(P(=O)(O)O)P(=O)(O)O)c1`: the IC50 is 5.4 µM in series [1], over 300 µM in series [2], over 300 µM in series [3] and over 300 µM in series [4]. The same compound registered a pIC50 in series [1] of 5.3. Also, the outcome in series [5] was inactive.

In series [1], `CCCCCCc1ccc(NC(P(=O)(O)O)P(=O)(O)O)cc1` returned an IC50 of 302 µM and a pIC50 of 3.5.

Regarding `O=P(O)(O)C(O)(Cc1cccc(Oc2ccccc2)c1)P(=O)(O)O`, the IC50 is 3.3 µM in series [1], 188 µM in series [2], 176 µM in series [3] and 212 µM in series [4]. In series [1], this compound showed a pIC50 of 5.5. Besides, the result in series [5] was inactive.

On to `O=P(O)(O)C(Nc1ccc(Cc2ccccc2)cc1)P(=O)(O)O`, for which the IC50 in series [1] is 3.5 µM; in series [2], over 100 µM; in series [3] it was over 100 µM; in series [4], over 100 µM. The pIC50 in series [1] stood at 5.5. The outcome in series [5] was inactive.

Regarding `CN(C)c1ccccc1CC(O)(P(=O)(O)O)P(=O)(O)O`, the IC50 in series [1] is 51.3 µM; in series [2], over 300 µM; in series [3] it was over 300 µM; in series [4] it was over 300 µM. Moreover, the pIC50 in series [1] is given as 4.3. The result in series [5] was inactive.

As to `O=P(O)(O)C(CNc1cccc(-c2ccccc2)c1)P(=O)(O)O`, the IC50 in series [1] was 11.2 µM; in series [2] it was over 300 µM; in series [3], over 300 µM; in series [4], over 300 µM. This compound yielded a pIC50 in series [1] of 5. Further, in series [5], the outcome was inactive.

As to `O=P(O)(O)C(O)(Cc1cccc(-c2ccc(F)c(F)c2)c1)P(=O)(O)O`, the IC50 in series [1] is 1 µM; in series [2], 225 µM; in series [3] it was 236 µM; in series [4] it was 253 µM. Also, the pIC50 in series [1] turned out to be 6. Also, the result in series [5] was inactive.

Turning to `O=P(O)(O)C(O)(Cc1ccccc1)P(=O)(O)O`, in series [1], half-maximal inhibition (IC50) was put at 302 µM and the pIC50 is 3.5.

In series [1], `CCCCCCCCC(O)(P(=O)(O)O)P(=O)(O)O` yielded an IC50 of 302 µM and a pIC50 of 3.5.

As to `CCCCCCCCCC(O)(P(=O)(O)O)P(=O)(O)O`, in series [1], the IC50 was 302 µM and the pIC50 was 3.5.

As for `Nc1ccccc1CC(O)(P(=O)(O)O)P(=O)(O)O`, the IC50 in series [1] worked out at 38 µM; in series [2], 205 µM; in series [3] it was 186 µM; in series [4], 187 µM. In addition, the pIC50 in series [1] was determined as 4.4. Moreover, in series [5], the outcome was inactive.

In the case of `O=P(O)(O)C(O)(C[n+]1ccccc1)P(=O)(O)O`, in series [1], the IC50 was 302 µM and the pIC50 is recorded as 3.5.

Consider `O=P(O)(O)C(O)(Cc1cccc(-c2ccc(Cl)cc2)c1)P(=O)(O)O`, for which the IC50 in series [1] was determined as 0.9 µM; in series [2], 41 µM; in series [3], 48 µM; in series [4], 39 µM. In series [1], this compound showed a negative logarithm of the IC50 (pIC50) of 6.1. The result in series [5] was inactive.

On to `Cc1ccc(NC(P(=O)(O)O)P(=O)(O)O)cc1-c1ccccc1`, for which the half-maximal inhibitory concentration (IC50) came to 5 µM in series [1], 296 µM in series [2], 297 µM in series [3] and 301 µM in series [4]. The same compound had a pIC50 in series [1] of 5.3. The outcome in series [5] was inactive.

In series [1], `NCCCCCC(O)(P(=O)(O)O)P(=O)(O)O` [NERIDRONIC ACID] yielded an IC50 of 302 µM and a pIC50 of 3.5.

On to `O=P(O)(O)C(O)(Cc1cccc(-c2ccc(F)cc2)c1)P(=O)(O)O`, for which the IC50 in series [1] amounted to 1.9 µM; in series [2], 173 µM; in series [3], 224 µM; in series [4], 175 µM. The pIC50 in series [1] came out at 5.7. The outcome in series [5] was inactive.

`O=P(O)(O)C(Nc1cccc(Br)c1)P(=O)(O)O`: the IC50 in series [1] is 1 µM; in series [2], over 300 µM; in series [3], over 300 µM; in series [4] it was over 300 µM. The pIC50 in series [1] came out at 6. Moreover, the result in series [5] was inactive.

For the compound `O=P(O)(O)C(O)(Cc1cccc2ccccc12)P(=O)(O)O`, the IC50 is 1.3 µM in series [1], 259 µM in series [2], 225 µM in series [3] and 248 µM in series [4]. Further, in series [1], the pIC50 is 5.9. For the same compound, in series [5], the outcome was inactive.
